Laboratory results taken from ChEMBL document CHEMBL1122368, “Synthesis and antihypertensive activity of some new quinazoline derivatives” (1983).

What was measured:
Rattus norvegicus [1] = assay: Antihypertensive activity as fall in systolic blood pressure after 3 h of 100 umol/kg po dosing in Spontaneously hypertensive rats.; format: functional, Artery
Method in brief: (§1)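 Conscious spontaneously hypertensive rats dosed by gavage, about 1 mL/rat. Systolic pressure recorded by tail-cuff after warming the rats 30 min at 36 °C. Fall in systolic BP (mmHg) read versus control values; listed values are significant decreases (p ≤ 0.05), otherwise marked NS. Baseline systolic pressure 175–190 mmHg across experiments.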

Rattus norvegicus [2] = assay: Antihypertensive activity as fall in systolic blood pressure after 5 hr of 10 uM/kg po dosing in Spontaneously hypertensive rats.; format: functional, Artery; method in brief: as §1
Rattus norvegicus [3] = assay: Antihypertensive activity as fall in systolic blood pressure after 1 hr of 100 umol/kg po dosing in Spontaneously hypertensive rats.; format: functional, Artery; method in brief: as §1
Rattus norvegicus [4] = assay: Hypotensive activity in anesthetized rats, dose that produced a 30% fall in mean blood pressure; format: functional
Method in brief: (§2)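 Normotensive rats under urethane anaesthesia, arterial pressure recorded, femoral vein cannulated. Dosing iv in rising doses (0.01, 0.1, 1, 10 μmol/kg) at 30-min intervals, 1 mL/kg over 2 min; solvent-treated controls. Colonic temperature held at 38.0 ± 0.3 °C. Effect read at its maximum, 1–5 min after injection. ED30 is the dose (μmol/kg) giving a 30% fall in mean blood pressure.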

Rattus norvegicus [5] = assay: Antihypertensive activity as fall in systolic blood pressure after 1 hr of 10 uM/kg po dosing in Spontaneously hypertensive rats.; format: functional, Artery; method in brief: as §1
Rattus norvegicus [6] = assay: Antihypertensive activity as fall in systolic blood pressure after 1 h of 1 umol/kg po dosing in Spontaneously hypertensive rats.; format: functional, Artery; method in brief: as §1
Rattus norvegicus [7] = assay: Antihypertensive activity as fall in systolic blood pressure after 3 hr of 10 uM/kg po dosing in Spontaneously hypertensive rats.; format: functional, Artery; method in brief: as §1
Rattus norvegicus [8] = assay: Antihypertensive activity as fall in systolic blood pressure after 5 h of 1 umol/kg po dosing in Spontaneously hypertensive rats;NS means nonsignificant change in blood pressure.; format: functional, organism-based; conditions: Artery; method in brief: as §1
Rattus norvegicus [9] = assay: Antihypertensive activity as fall in systolic blood pressure after 5 h of 100 umol/kg po dosing in Spontaneously hypertensive rats.; format: functional, Artery; method in brief: as §1
Rattus norvegicus [10] = assay: Antihypertensive activity as fall in systolic blood pressure after 3 hr of 1 umol/kg po dosing in Spontaneously hypertensive rats;NS means nonsignificant change in blood pressure.; format: functional, organism-based; conditions: Artery; method in brief: as §1
Rattus norvegicus [11] = assay: Hypotensive activity in anesthetized rats, dose that produced a 30% fall in mean blood pressure after 30 minutes; format: functional
Method in brief: as §2, with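 “solvent controls; colonic” for “solvent-treated controls. Colonic”, “temperature” for “temperature held at”, “Fall in pressure” for “Effect”, “30” for “at its maximum, 1–5”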

Rattus norvegicus [12] = assay: Antihypertensive activity as fall in systolic blood pressure after 3 hr of 1 umol/kg po dosing in Spontaneously hypertensive rats.; format: functional, Artery; method in brief: as §1
Rattus norvegicus [13] = assay: Antihypertensive activity as fall in systolic blood pressure after 5 hr of 1 umol/kg po dosing in Spontaneously hypertensive rats.; format: functional, Artery; method in brief: as §1
Rattus norvegicus [14] = assay: Antihypertensive activity as fall in systolic blood pressure after 5 hr of 3 umol/kg po dosing in Spontaneously hypertensive rats.; format: functional, Artery; method in brief: as §1
Rattus norvegicus [15] = assay: Antihypertensive activity as fall in systolic blood pressure after 3 h of 0.3 umol/kg po dosing in Spontaneously hypertensive rats.; format: functional, Artery; method in brief: as §1
Rattus norvegicus [16] = assay: Antihypertensive activity as fall in systolic blood pressure after 1 h of 3 umol/kg po dosing in Spontaneously hypertensive rats.; format: functional, Artery; method in brief: as §1
Rattus norvegicus [17] = assay: Antihypertensive activity as fall in systolic blood pressure after 5 h of 0.3 umol/kg po dosing in Spontaneously hypertensive rats.; format: functional, Artery; method in brief: as §1
Rattus norvegicus [18] = assay: Antihypertensive activity as fall in systolic blood pressure after 3 h of 3 umol/kg po dosing in Spontaneously hypertensive rats.; format: functional, Artery; method in brief: as §1
Rattus norvegicus [19] = assay: Antihypertensive activity as fall in systolic blood pressure after 1 h of 0.3 umol/kg po dosing in Spontaneously hypertensive rats;NS means nonsignificant change in blood pressure.; format: functional, organism-based; conditions: Artery; method in brief: as §1
Rattus norvegicus [20] = assay: Antihypertensive activity as fall in systolic blood pressure after 1 h of 100 umol/kg po dosing in Spontaneously hypertensive rats.; format: functional, Artery; method in brief: as §1
Rattus norvegicus [21] = assay: Antihypertensive activity as fall in systolic blood pressure after 5 hr of 1 uM/kg po dosing in Spontaneously hypertensive rats.; format: functional, Artery; method in brief: as §1
Rattus norvegicus [22] = assay: Antihypertensive activity as fall in systolic blood pressure after 1 hr of 1 uM/kg po dosing in Spontaneously hypertensive rats.; format: functional, Artery; method in brief: as §1
Rattus norvegicus [23] = assay: Antihypertensive activity as fall in systolic blood pressure after 3 hr of 1 uM/kg po dosing in Spontaneously hypertensive rats.; format: functional, Artery; method in brief: as §1
Rattus norvegicus [24] = assay: Antihypertensive activity as fall in systolic blood pressure after 3 hr of 100 umol/kg po dosing in Spontaneously hypertensive rats.; format: functional, Artery; method in brief: as §1
Rattus norvegicus [25] = assay: Antihypertensive activity as fall in systolic blood pressure after 1 hr of 10 uM/kg po dosing in Spontaneously hypertensive rats;NS means nonsignificant change in blood pressure.; format: functional, organism-based; conditions: Artery; method in brief: as §1

| Compound | ED30 (Rattus norvegicus [4]) [µM/kg] | ED30 (Rattus norvegicus [11]) [µM/kg] | other results |
| --- | --- | --- | --- |
| COc1cc2nc(N3CCC(C(=O)N4CCCCCCC4)CC3)nc(N)c2cc1OC.Cl | 0.02 | 0.05 | Decrease in SBP (Rattus norvegicus [1]): 66 mmHg; Decrease in SBP (Rattus norvegicus [2]): 26 mmHg; Decrease in SBP (Rattus norvegicus [3]): 52 mmHg; Decrease in SBP (Rattus norvegicus [5]): 29 mmHg; Decrease in SBP (Rattus norvegicus [6]): 11 mmHg; Decrease in SBP (Rattus norvegicus [7]): 29 mmHg; Decrease in SBP (Rattus norvegicus [8]): Not significant; Decrease in SBP (Rattus norvegicus [9]): 83 mmHg; Decrease in SBP (Rattus norvegicus [10]): Not significant |
| COc1cc2nc(N3CCCC(C(=O)N4CCCC4)C3)nc(N)c2cc1OC.Cl (stereo in doubt; 6ii) | 10 | 15 |  |
| COc1cc2nc(N3CCC(C(=O)c4cccs4)CC3)nc(N)c2cc1OC.Cl | 0.2 | 6 |  |
| COc1cc2nc(N3CCC(C(C)O)CC3)nc(N)c2cc1OC.Cl (configuration not stated) | 0.5 | 0.7 |  |
| COc1cc2nc(N3CCC(C(O)C4CCCC4)CC3)nc(N)c2cc1OC.Cl (configuration not stated) | 0.1 | 0.7 |  |
| COc1cc2nc(N3CCC(C(=O)N4CCCC4)CC3)nc(N)c2cc1OC.Cl | 0.2 | 0.4 |  |
| COc1cc2nc(N3CCC(C(=O)OCC(C)(C)C)CC3)nc(N)c2cc1OC.Cl | 0.03 | 2 |  |
| COc1cc2nc(N3CCC(C(=O)NC(C)(C)C)CC3)nc(N)c2cc1OC.Cl | 0.08 | 1 |  |
| COc1cc2nc(N3CCC(C(=O)N4CCCCCC4)CC3)nc(N)c2cc1OC.Cl | 0.01 | 0.05 |  |
| CCOC(=O)C1CCN(c2nc(N)c3cc(OC)c(OC)cc3n2)CC1.Cl | 0.3 | 30 |  |
| COc1cc2nc(N3CCC(C(=O)N4CCCCC4)CC3)nc(N)c2cc1OC.Cl | 0.02 | 0.08 |  |
| COc1cc2nc(N3CCC(Cc4ccccc4)CC3)nc(N)c2cc1OC.Cl | 0.06 | 0.07 |  |
| COc1cc2nc(N3CCC(C(O)C4CCCCC4)CC3)nc(N)c2cc1OC.Cl (configuration not stated) | 0.06 | 0.1 | Decrease in SBP (Rattus norvegicus [2]): 38 mmHg; Decrease in SBP (Rattus norvegicus [12]): 17 mmHg; Decrease in SBP (Rattus norvegicus [5]): 25 mmHg; Decrease in SBP (Rattus norvegicus [6]): 12 mmHg; Decrease in SBP (Rattus norvegicus [7]): 30 mmHg; Decrease in SBP (Rattus norvegicus [13]): 19 mmHg |
| COc1cc2nc(N3CCC(C(=O)N4C(C)CCCC4C)CC3)nc(N)c2cc1OC.Cl (configuration not stated) | 0.08 | 0.2 |  |
| COc1cc2nc(N3CCC(C(=O)C4CCCC4)CC3)nc(N)c2cc1OC.Cl | 0.06 | 0.09 | Decrease in SBP (Rattus norvegicus [14]): 35 mmHg; Decrease in SBP (Rattus norvegicus [2]): 50 mmHg; Decrease in SBP (Rattus norvegicus [15]): 11 mmHg; Decrease in SBP (Rattus norvegicus [12]): 20 mmHg; Decrease in SBP (Rattus norvegicus [5]): 45 mmHg; Decrease in SBP (Rattus norvegicus [6]): 18 mmHg; Decrease in SBP (Rattus norvegicus [7]): 54 mmHg; Decrease in SBP (Rattus norvegicus [16]): 34 mmHg; Decrease in SBP (Rattus norvegicus [17]): 11 mmHg; Decrease in SBP (Rattus norvegicus [18]): 34 mmHg; Decrease in SBP (Rattus norvegicus [19]): Not significant; Decrease in SBP (Rattus norvegicus [13]): 21 mmHg |
| CCCCC(=O)C1CCN(c2nc(N)c3cc(OC)c(OC)cc3n2)CC1.Cl | 0.03 | 0.06 | Decrease in SBP (Rattus norvegicus [2]): 27 mmHg; Decrease in SBP (Rattus norvegicus [12]): 14 mmHg; Decrease in SBP (Rattus norvegicus [5]): 40 mmHg; Decrease in SBP (Rattus norvegicus [6]): 13 mmHg; Decrease in SBP (Rattus norvegicus [7]): 36 mmHg; Decrease in SBP (Rattus norvegicus [8]): Not significant |
| COc1cc2nc(N3CCC(C)CC3)nc(N)c2cc1OC.Cl | 0.08 |  |  |
| COc1cc2nc(N3CCN(C(=O)c4ccco4)CC3)nc(N)c2cc1OC [PRAZOSIN] | 0.01 | 0.03 | Decrease in SBP (Rattus norvegicus [20]): 38 mmHg; Decrease in SBP (Rattus norvegicus [21]): 26 mmHg; Decrease in SBP (Rattus norvegicus [22]): 29 mmHg; Decrease in SBP (Rattus norvegicus [2]): 34 mmHg; Decrease in SBP (Rattus norvegicus [5]): 38 mmHg; Decrease in SBP (Rattus norvegicus [7]): 36 mmHg; Decrease in SBP (Rattus norvegicus [23]): 30 mmHg; Decrease in SBP (Rattus norvegicus [24]): 30 mmHg; Decrease in SBP (Rattus norvegicus [9]): 26 mmHg |
| COc1cc2nc(N3CCC(C(=O)N4C(C)CCC4C)CC3)nc(N)c2cc1OC.Cl (configuration not stated) | 0.08 | 0.2 |  |
| COc1cc2nc(N3CCC(C(N)=O)CC3)nc(N)c2cc1OC.Cl | 0.1 | 0.8 |  |
| CCOC(=O)C1CCCN(c2nc(N)c3cc(OC)c(OC)cc3n2)C1.Cl (stereo in doubt; 6c) | 0.8 | 20 |  |
| CCOC(=O)C1CCCN(c2nc(N)c3cc(OC)c(OC)cc3n2)C1.Cl (stereo in doubt; 6cc) | 0.2 |  |  |
| COc1cc2nc(N3CCC(C(=O)N4CCCCC4C)CC3)nc(N)c2cc1OC.Cl (configuration not stated) | 0.1 | 0.9 |  |
| COc1cc2nc(N3CCC(C(=O)N4CCC4)CC3)nc(N)c2cc1OC.Cl | 0.07 | 0.4 |  |
| COc1cc2nc(N3CCC(C(=O)C4CCCCC4)CC3)nc(N)c2cc1OC.Cl | 0.07 | 0.1 | Decrease in SBP (Rattus norvegicus [25]): Not significant; Decrease in SBP (Rattus norvegicus [2]): 51 mmHg; Decrease in SBP (Rattus norvegicus [12]): 20 mmHg; Decrease in SBP (Rattus norvegicus [6]): 15 mmHg; Decrease in SBP (Rattus norvegicus [7]): 54 mmHg; Decrease in SBP (Rattus norvegicus [8]): Not significant |
| CCC(=O)C1CCN(c2nc(N)c3cc(OC)c(OC)cc3n2)CC1.Cl | 5 | 30 |  |
| COc1cc2nc(N3CCCC(C(=O)N4CCCC4)C3)nc(N)c2cc1OC.Cl (stereo in doubt; 6i) | 12 | 30 |  |
| CCCCC(O)C1CCN(c2nc(N)c3cc(OC)c(OC)cc3n2)CC1.Cl (configuration not stated) | 0.1 | 0.7 |  |
